Here are results for 2 compounds from publication PMC4402254 (ACS chemical biology, 2015).

In series [1] the target is 53BP1 (Homo sapiens, UniProt Q12888). Nature of the series: AlphaScreen Kme reader panel: 53BP1. Format: binding. The method in brief: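 Compound serially diluted 3-fold over 10 points in DMSO, top final 100 µM, and preincubated 30 min at RT with His-tagged reader protein–peptide mix in 20 mM Tris pH 8.0, 25 mM NaCl, 2 mM DTT, 0.05% Tween-20. Streptavidin donor/nickel-chelate acceptor bead mix (45 µg/mL) then added for 30 min, dark, RT, and AlphaScreen signal read. The same format was used across the Kme reader panel. IC50 is the mean of ≥3 values ± SD.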
Sequence of 53BP1 (Q12888 1484-1603 limits assumed): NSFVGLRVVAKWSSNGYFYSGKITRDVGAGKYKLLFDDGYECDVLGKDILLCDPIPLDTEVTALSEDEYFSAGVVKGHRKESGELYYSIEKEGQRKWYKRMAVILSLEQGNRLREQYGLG
In general terms: Bead proximity is the source of the signal in Alpha formats.

The target in series [2] is 53BP1 D1521A mutant (Homo sapiens, UniProt Q12888, D1521A). Nature of the series: ITC with active site mutant. Format: binding. Particulars: Kme pocket mutant, listed as UNC2170.
Sequence of 53BP1 D1521A mutant (Q12888 1484-1603 D1521A limits assumed): as the sequence (Q12888 1484-1603 limits assumed) above, with D38A counted along it
Series [3] deals with endogenous 53BP1 (Homo sapiens, UniProt Q12888). Kind of series: Chromatin release assay in HEK293 cell lysates. In kind it is biochemical. Particulars: 2 hours at room temperature. The method in brief: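 HEK293 cells were lysed in EBC-1 (Tris pH 7.5, 100 mM NaCl, 0.5% NP-40, 1 mM EDTA). Washed nuclei were held 30 min in EBC-2 (Tris pH 7.5, 300 mM NaCl, 5 mM CaCl2), and the insoluble chromatin was pelleted and resuspended in EBC-2. Chromatin was exposed to test compound 2 h at RT. The supernatant (soluble) and the sonicated pellet (chromatin-bound) were western blotted for 53BP1, with histone H3 as loading control.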
Sequence of endogenous 53BP1 (Q12888 whole entry): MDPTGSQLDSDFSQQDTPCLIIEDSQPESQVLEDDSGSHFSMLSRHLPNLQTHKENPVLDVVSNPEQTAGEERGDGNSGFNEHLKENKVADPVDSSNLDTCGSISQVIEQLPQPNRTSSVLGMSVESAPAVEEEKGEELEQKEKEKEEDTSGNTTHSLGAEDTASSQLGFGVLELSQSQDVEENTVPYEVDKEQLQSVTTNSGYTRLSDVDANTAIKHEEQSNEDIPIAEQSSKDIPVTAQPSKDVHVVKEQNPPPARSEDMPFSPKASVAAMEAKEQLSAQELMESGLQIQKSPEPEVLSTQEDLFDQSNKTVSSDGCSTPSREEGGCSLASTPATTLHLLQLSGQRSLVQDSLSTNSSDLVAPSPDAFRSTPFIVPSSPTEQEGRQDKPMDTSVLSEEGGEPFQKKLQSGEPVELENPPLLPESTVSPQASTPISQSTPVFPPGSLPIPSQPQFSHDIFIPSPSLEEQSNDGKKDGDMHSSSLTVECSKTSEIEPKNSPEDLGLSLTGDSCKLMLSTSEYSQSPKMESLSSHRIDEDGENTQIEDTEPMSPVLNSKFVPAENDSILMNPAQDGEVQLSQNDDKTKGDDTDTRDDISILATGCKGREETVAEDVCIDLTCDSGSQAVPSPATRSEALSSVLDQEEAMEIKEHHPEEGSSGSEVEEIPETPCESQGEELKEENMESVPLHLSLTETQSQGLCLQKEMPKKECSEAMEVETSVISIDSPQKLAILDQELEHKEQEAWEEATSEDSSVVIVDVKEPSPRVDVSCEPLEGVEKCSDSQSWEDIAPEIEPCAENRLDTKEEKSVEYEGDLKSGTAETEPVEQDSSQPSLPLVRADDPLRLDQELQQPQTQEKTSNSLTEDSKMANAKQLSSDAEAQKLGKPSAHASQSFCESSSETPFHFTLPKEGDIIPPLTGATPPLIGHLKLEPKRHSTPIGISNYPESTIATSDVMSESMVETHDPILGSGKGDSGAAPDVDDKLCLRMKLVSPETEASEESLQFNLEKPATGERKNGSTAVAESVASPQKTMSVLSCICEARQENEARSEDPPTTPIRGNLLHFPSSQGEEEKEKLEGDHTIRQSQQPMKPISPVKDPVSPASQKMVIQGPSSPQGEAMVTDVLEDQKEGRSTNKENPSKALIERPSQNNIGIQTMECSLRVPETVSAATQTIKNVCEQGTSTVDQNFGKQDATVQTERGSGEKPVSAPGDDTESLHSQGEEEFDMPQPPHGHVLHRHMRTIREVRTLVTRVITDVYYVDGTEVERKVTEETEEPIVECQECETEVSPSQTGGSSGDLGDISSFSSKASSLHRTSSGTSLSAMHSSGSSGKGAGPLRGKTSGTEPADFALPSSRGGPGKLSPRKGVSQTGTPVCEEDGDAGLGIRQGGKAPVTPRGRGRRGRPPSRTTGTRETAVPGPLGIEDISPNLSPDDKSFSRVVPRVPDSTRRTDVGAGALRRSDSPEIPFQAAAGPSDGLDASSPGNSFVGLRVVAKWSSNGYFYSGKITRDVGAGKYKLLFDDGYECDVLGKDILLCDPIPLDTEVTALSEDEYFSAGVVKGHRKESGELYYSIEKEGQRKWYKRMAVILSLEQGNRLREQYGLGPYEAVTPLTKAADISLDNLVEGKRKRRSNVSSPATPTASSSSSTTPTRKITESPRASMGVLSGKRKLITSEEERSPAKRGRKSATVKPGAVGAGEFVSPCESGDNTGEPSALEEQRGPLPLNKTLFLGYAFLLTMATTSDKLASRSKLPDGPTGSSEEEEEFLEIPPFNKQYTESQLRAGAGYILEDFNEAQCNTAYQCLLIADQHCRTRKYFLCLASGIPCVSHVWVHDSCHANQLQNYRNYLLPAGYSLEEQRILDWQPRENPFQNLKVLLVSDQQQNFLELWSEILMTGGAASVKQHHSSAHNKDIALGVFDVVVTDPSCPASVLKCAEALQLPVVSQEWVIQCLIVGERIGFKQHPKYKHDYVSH

For series [4], the system named is Caco-2 cell. Kind of series: Bi-directional Caco-2 cell permeability assay. Format: in vitro ADME. (In general: Caco-2 monolayers are a common model of the intestinal barrier.)
A short description of series [5]: CellTiter-Glo luminescent cell-viability assay. Format: cell-based. A general note: In ATP-based viability assays light output follows the ATP content of the culture.
In series [6] the test system is U2OS cells. Nature of the series: 53BP1 and γH2AX foci formation after ionizing radiation. Format: cell-based.
Series [7] deals with GFP fusion protein containing the 53BP1 tudor domains (Homo sapiens, UniProt Q12888). Nature of the series: Fluorescence recovery after photobleaching. Format: cell-based. The following applies: FRAP before or after ionizing radiation (10 Gy).
Sequence of GFP fusion protein containing the 53BP1 tudor domains (Q12888 1484-1603 limits assumed): as the sequence (Q12888 1484-1603 limits assumed) above
Series [8] relates to Naive IgM+ B cells. Nature of the series: Class switch recombination. Format: cell-based, mouse. Particulars: 300 µM.
In series [9] the target is tudor domain of 53BP1 (Homo sapiens, UniProt Q12888). Nature of the series: 1H-15N HSQC NMR of 53BP1 tudor domain. In kind it is binding. Particulars: 10-fold molar excess of ligand.
Sequence of tudor domain of 53BP1 (Q12888 1484-1603 limits assumed): as above
Series [10] has as its target 53BP1 tandem tudor domain (Homo sapiens, UniProt Q12888). Kind of series: Isothermal titration calorimetry. In kind it is binding. Particulars: ITC.

Sequence of 53BP1 tandem tudor domain (Q12888 1484-1603 limits assumed): as above

For the compound `CC(C)(C)NCCCNC(=O)c1cccc(Br)c1` [Compound 1], in series [1], the ligand efficiency stood at 0.35 and the lipophilic ligand efficiency is recorded as 1.5. Moreover, in series [1] (versus nine other Kme reader proteins, AlphaScreen), the “selectivity for 53BP1 as compared to other Kme binding proteins tested” value was “at least 17 fold”. In addition, in [2], the “binding to 53BP1 D1521A mutant” value is “abrogated”. Moreover, the “lowest concentration at which partial release of 53BP1 was detected” value in series [3] is 10 µM. Also, the cell permeability entry in [4] is “highly cell permeant”. In addition, in [5], the “concentration at which cell toxicity begins to take effect” value is > 10000 µM. The γH2AX foci result in [6] (after compound treatment) is reported as “no changes were observed”. Further, the “extent of endogenous 53BP1 foci formed following irradiation” value in series [6] (pretreatment 1 hour, 100 – 300 µM, 5 Gy) was “did not significantly decrease”. Moreover, the “apparent residence time of GFP-53BP1 tudor fusion protein” value in series [7] is recorded as “did not affect”. The “cell viability of B cells undergoing CSR” value in [8] is on record as “reduction in cell viability”. The “changes in chemical shifts of 53BP1 tudor domain” value in [9] is “Extensive changes in chemical shifts were observed”.
As for `CN(CCCNC(=O)c1cccc(Br)c1)C(C)(C)C` [Compound 4], the “Kd against the 53BP1 tandem tudor domain” value in series [10] is listed as “no measurable affinity”.
